# Data taken from ChEMBL document CHEMBL3994569, “Synthesis, anti-varicella-zoster virus and anti-cytomegalovirus activity of quinazoline-2,4-diones containing isoxazolidine and phosphonate substructures” (Eur J Med Chem, 2017).
# Assays:
# Human adenovirus 2 = assay: Antiviral activity against Human adenovirus 2 infected in HEL cells assessed as reduction in virus-induced cytopathogenicity; format: functional, cell-based; settings: Human mastadenovirus C
# Method in brief: (§1)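 Confluent HEL fibroblast monolayers were infected with 100 CCID50 of virus and incubated with varying concentrations of compound. Cytopathicity was scored once it was complete in untreated infected controls.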
# [1] = Cytotoxicity against virus infected HEL cells assessed as alteration in cell morphology by microscopic method; format: cell-based; settings: human
# Method in brief: (§2)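 In the HEL cultures used for the antiviral assays, cell morphology was examined microscopically across varying compound concentrations. MCC is the minimum concentration causing a microscopically detectable alteration of cell morphology.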
# [2] = (§3) Cytotoxicity against HEL cells infected with Cytomegalovirus assessed as alteration in cell morphology by microscopic method; format: cell-based; settings: human, HEL cells infected with Cytomegalovirus; method in brief: as §2
# Human alphaherpesvirus 3 [3] = assay: Antiviral activity against thymidine kinase expressing Varicella-Zoster virus OKA infected in HEL cells assessed as reduction in virus plaque formation; format: functional, cell-based, strain Oka vaccine; settings: Human alphaherpesvirus 3, strain Oka vaccine, HEL
# Method in brief: (§4)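 Confluent HEL fibroblast cultures were infected with VZV at an input of 100 PFU and incubated with varying compound concentrations. Plaques were counted once plaque formation was complete in untreated infected controls.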
# Human alphaherpesvirus 3 [4] = assay: Antiviral activity against thymidine kinase deficient Varicella-Zoster virus 07-1 infected in HEL cells assessed as reduction in virus plaque formation; format: functional, cell-based; settings: Human alphaherpesvirus 3, 07-1, HEL; method in brief: as §4
# [5] = Cytotoxicity against HEL cells infected with Varicella-Zoster virus assessed as alteration in cell morphology by microscopic method; format: cell-based; settings: human, HEL cells infected with Varicella-Zoster virus; method in brief: as §2
# HEL [6] = assay: Cytotoxicity against HEL cells infected with Varicella-Zoster virus assessed as growth inhibition; format: cell-based; settings: human, hel
# Cytomegalovirus [7] = assay: Antiviral activity against Cytomegalovirus AD169 infected in HEL cells assessed as reduction in virus plaque formation; format: functional, cell-based
# Method in brief: (§5)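 Confluent HEL fibroblast cultures infected with 100 PFU of HCMV and kept with varying compound concentrations. Plaques scored once plaque formation was complete in untreated infected controls.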
# Cytomegalovirus [8] = assay: Antiviral activity against Cytomegalovirus Davis infected in HEL cells assessed as reduction in virus plaque formation; format: functional, cell-based; method in brief: as §5
# L1210 = assay: Anti-proliferative activity against mouse L1210 cells measured after 48 hrs by coulter counter method; format: ADME, cell-based
# Method in brief: (§6)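 Cells at 300,000–500,000 cells/mL, combined 1:1 by volume with compound dilutions, incubated at 37 °C: L1210 for two days, CEM for three days, HeLa for four days. Cells counted by Coulter counter.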
# CCRF-CEM = assay: Anti-proliferative activity against human CEM cells measured after 72 hrs by coulter counter method; format: ADME, cell-based; method in brief: as §6
# HeLa [9] = assay: Anti-proliferative activity against human HeLa cells measured after 72 hrs by coulter counter method; format: ADME, cell-based
# Human alphaherpesvirus 2 = assay: Antiviral activity against Herpes simplex virus 2 G infected in HEL cells assessed as reduction in virus-induced cytopathogenicity; format: functional, cell-based; settings: Human alphaherpesvirus 2, strain G
# HEL [10] = assay: as §3; format: cell-based; settings: human, hel; method in brief: as §2
# HeLa [11] = assay: Anti-proliferative activity against human HeLa cells measured after 4 days by coulter counter method; format: ADME, cell-based; settings: Homo sapiens, HeLa, 96 h; method in brief: as §6
# HMEC-1 = assay: Anti-proliferative activity against HMEC1 cells by coulter counter method; format: ADME, cell-based, Homo sapiens; settings: hmec-1
# Method in brief: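 HMEC-1 cells at 300,000–500,000 cells/mL, mixed 1:1 by volume with serial dilutions of test compound, incubated at 37 °C. Cell number counted by Coulter counter.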
# Human alphaherpesvirus 1 [12] = assay: Antiviral activity against Herpes simplex virus 1 KOS infected in HEL cells assessed as reduction in virus-induced cytopathogenicity; format: functional, cell-based; settings: Human alphaherpesvirus 1, KOS; method in brief: as §1
# Human alphaherpesvirus 1 [13] = assay: Antiviral activity against thymidine kinase-deficient acyclovir-resistant Herpes simplex virus 1 KOS infected in HEL cells assessed as reduction in virus-induced cytopathogenicity; format: functional, cell-based; settings: Human alphaherpesvirus 1, KOS; method in brief: as §1
# HEL [14] = assay: Cytotoxicity against HEL cells infected with Cytomegalovirus assessed as growth inhibition; format: cell-based; settings: human
# [15] = Human betaherpesvirus 5, AD169, HEL
# [16] = Human betaherpesvirus 5, Davis, HEL
compound,measurement,setting,value
Cc1cn([C@H]2C[C@H](F)[C@@H](CO)O2)c(=O)[nH]c1=O [ALOVUDINE],EC50,Human adenovirus 2,10 µM
same,MCC,[1],> 250 µM
CCOP(=O)(OCC)[C@@H]1C[C@@H](Cn2c(=O)n(C(=O)c3ccccc3)c(=O)c3ccccc32)ON1C,MCC,[2],100 µM
same,EC50,Human alphaherpesvirus 3 [3],7.5 µM
same,EC50,Human alphaherpesvirus 3 [4],13.7 µM
same,MCC,[5],≥ 100 µM
same,CC50,HEL [6],> 100 µM
same,EC50,Cytomegalovirus [7]; [15],> 100 µM
same,EC50,Cytomegalovirus [8]; [16],> 100 µM
same,IC50,"L1210; Mus musculus, L1210, 48 h",≥ 159 µM
same,IC50,"CCRF-CEM; Homo sapiens, CCRF-CEM, 72 h",70 µM
same,IC50,HeLa [9],96 µM
O=c1[nH]c(=O)n([C@H]2C[C@H](O)[C@@H](CO)O2)cc1/C=C/Br [BRIVUDINE],EC50,Human alphaherpesvirus 3 [3],0.005 µM
same,EC50,Human alphaherpesvirus 3 [4],22.7 µM
same,MCC,[5],> 300 µM
same,CC50,HEL [6],300 µM
same,EC50,Human alphaherpesvirus 2,146 µM
same,MCC,[1],> 250 µM
CCOP(=O)(OCC)C1CC(Cn2c(=O)n(Cc3cccc(F)c3)c(=O)c3ccccc32)ON1Cc1ccccc1 (mixture of isomers; cis),MCC,HEL [10],20 µM
same,EC50,Human alphaherpesvirus 3 [3],> 20 µM
same,EC50,Human alphaherpesvirus 3 [4],> 20 µM
same,MCC,[5],100 µM
same,EC50,Cytomegalovirus [7],> 20 µM
same,EC50,Cytomegalovirus [8],> 20 µM
same,IC50,L1210; l1210,89 µM
same,IC50,CCRF-CEM; ccrf-cem,49 µM
same,IC50,HeLa [11],73 µM
same,IC50,HMEC-1,204 µM
CCOP(=O)(OCC)[C@@H]1C[C@@H](Cn2ccc(=O)n(C(=O)c3ccccc3)c2=O)ON1C,MCC,[2],100 µM
same,EC50,Human alphaherpesvirus 3 [3],83.6 µM
same,EC50,Human alphaherpesvirus 3 [4],> 100 µM
same,MCC,[5],> 100 µM
same,EC50,Cytomegalovirus [7]; [15],> 100 µM
same,EC50,Cytomegalovirus [8]; [16],> 100 µM
same,IC50,"L1210; Mus musculus, L1210, 48 h",> 200 µM
same,IC50,"CCRF-CEM; Homo sapiens, CCRF-CEM, 72 h",> 200 µM
same,IC50,HeLa [9],> 200 µM
CCOP(=O)(OCC)[C@@H]1C[C@@H](Cn2c(=O)n(C(=O)c3ccc(F)cc3)c(=O)c3ccccc32)ON1C (relative stereo),MCC,[2],100 µM
same,EC50,Human alphaherpesvirus 3 [3],6.9 µM
same,EC50,Human alphaherpesvirus 3 [4],10.7 µM
same,MCC,[5],≥ 100 µM
same,CC50,HEL [6],14.7 µM
same,EC50,Cytomegalovirus [7]; [15],> 20 µM
same,EC50,Cytomegalovirus [8]; [16],> 20 µM
same,EC50,Human alphaherpesvirus 1 [12],39 µM
same,EC50,Human alphaherpesvirus 2,12 µM
same,EC50,Human alphaherpesvirus 1 [13],9 µM
same,EC50,Human adenovirus 2,17.5 µM
same,MCC,[1],≥ 100 µM
same,IC50,"L1210; Mus musculus, L1210, 48 h",> 250 µM
Nc1ccn([C@H]2CC[C@@H](CO)O2)c(=O)n1 [ZALCITABINE],EC50,Human adenovirus 2,7.2 µM
same,MCC,[1],> 250 µM
Nc1ccn(C[C@@H](CO)OCP(=O)(O)O)c(=O)n1 [CIDOFOVIR],MCC,[2],> 300 µM
same,EC50,Cytomegalovirus [7]; [15],1.44 µM
same,EC50,Cytomegalovirus [8]; [16],0.81 µM
same,EC50,Human alphaherpesvirus 1 [12],2 µM
same,EC50,Human alphaherpesvirus 2,2 µM
same,EC50,Human alphaherpesvirus 1 [13],3.8 µM
same,EC50,Human adenovirus 2,10 µM
same,CC50,HEL [14],> 300 µM
same,MCC,[1],> 250 µM
